We go through two compounds from article PMC3172397 (Journal of colloid and interface science, 2011).

The term Kd denotes a measure of binding affinity in units of concentration. Low values mean higher affinity, high ones lower affinity.

Common to all, as to test: intrinsic Trp fluorescence titration, Scatchard analysis
Common to all, as to assay type: binding

The target of assay [1] is Bovine Serum albumin (BSA) (Bos taurus, UniProt P02769). The method in brief: (§1)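 Trp fluorescence read with 295 nm excitation and 335–360 nm emission. Fraction bound was taken from intensity relative to unbound and saturated protein. K was taken from the slope of linear Scatchard (ν/c vs ν) segments.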
The target of a further assay is T1, ovalbumin (OVA) (Gallus gallus, UniProt P01012).
T1 sequence (P01012 2-386): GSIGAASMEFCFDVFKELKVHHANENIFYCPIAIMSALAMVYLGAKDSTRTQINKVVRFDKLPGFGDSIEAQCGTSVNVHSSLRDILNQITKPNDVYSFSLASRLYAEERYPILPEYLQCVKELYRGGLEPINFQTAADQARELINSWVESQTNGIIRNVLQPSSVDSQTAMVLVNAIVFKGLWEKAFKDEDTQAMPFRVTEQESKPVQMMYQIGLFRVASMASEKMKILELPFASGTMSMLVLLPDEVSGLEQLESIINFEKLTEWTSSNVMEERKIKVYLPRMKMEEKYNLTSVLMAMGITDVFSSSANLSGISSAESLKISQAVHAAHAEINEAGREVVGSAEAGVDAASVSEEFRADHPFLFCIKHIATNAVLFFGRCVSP
The method in brief:
as §1

For assay [2], the target named is α-chymotrypsinogen A (aCHY) (Bos taurus, UniProt P00766). The method in brief:
as §1

Bovine Serum albumin (BSA), sequence (P02769 25-607): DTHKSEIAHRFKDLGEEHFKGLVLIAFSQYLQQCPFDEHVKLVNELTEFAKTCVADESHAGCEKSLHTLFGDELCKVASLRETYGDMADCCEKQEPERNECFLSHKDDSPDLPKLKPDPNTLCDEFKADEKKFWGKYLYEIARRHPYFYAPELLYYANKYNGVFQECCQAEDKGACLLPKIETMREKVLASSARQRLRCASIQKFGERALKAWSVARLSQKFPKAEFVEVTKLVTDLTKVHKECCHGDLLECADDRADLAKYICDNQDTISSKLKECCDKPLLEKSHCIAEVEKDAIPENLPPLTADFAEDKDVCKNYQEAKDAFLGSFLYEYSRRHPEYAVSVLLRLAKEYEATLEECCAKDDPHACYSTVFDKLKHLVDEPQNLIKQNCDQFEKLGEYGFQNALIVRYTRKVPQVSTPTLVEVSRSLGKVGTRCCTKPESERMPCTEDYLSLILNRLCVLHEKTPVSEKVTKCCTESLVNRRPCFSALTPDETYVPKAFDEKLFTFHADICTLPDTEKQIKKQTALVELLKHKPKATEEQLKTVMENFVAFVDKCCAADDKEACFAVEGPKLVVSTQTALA

Turning to `CCCCCCCCCCCCOS(=O)(=O)O` [SDS], the figures for the Kd (in assay [1]; at ovalbumin (OVA); in assay [2]) were 22.2 µM, 11.7 µM and 455 µM, respectively.

Take `C=CCCCCCCCCCOS(=O)(=O)O` [SUS]: the affinity in assay [2], expressed as Kd, was 498 µM.
